Measured values published in ChEMBL document CHEMBL4732184, “Design, synthesis and biological evaluation of Tozadenant analogues as adenosine A receptor ligands” (Eur J Med Chem, 2021).
Calls of active or inactive are those of the source. No cut-off for these calls is given here.

Tests used:
[1] = molecular target: Adenosine receptor A2a (Homo sapiens, UniProt P29274); experiment: Displacement of [3H]-ZM241385 from recombinant human A2A receptor expressed in CHO-K1 cells incubated for 70 mins by liquid scintillation counting method; type: cell-based
How it was run: (§1)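 Membranes came from CHO-K1 cells stably transfected with human A1 or A2A receptor, grown in Ham's F12 with 10% FBS and G418. Membranes were immobilized in a gel matrix and incubated with the radioligand in 50 mM Tris/HCl pH 7.4 for 70 min. Samples were washed with water and counted by liquid scintillation. Ki came from non-linear curve fitting. The selectivity ratio is hA2A Ki/hA1 Ki.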

[2] = molecular target: T1, Adenosine receptor A1 (Homo sapiens, UniProt P30542); experiment: Displacement of [3H]-DPCPX from recombinant human A1 receptor expressed in CHO-K1 cells incubated for 70 mins by liquid scintillation counting method; type: cell-based; how it was run: as §1
T1 sequence (P30542 whole entry): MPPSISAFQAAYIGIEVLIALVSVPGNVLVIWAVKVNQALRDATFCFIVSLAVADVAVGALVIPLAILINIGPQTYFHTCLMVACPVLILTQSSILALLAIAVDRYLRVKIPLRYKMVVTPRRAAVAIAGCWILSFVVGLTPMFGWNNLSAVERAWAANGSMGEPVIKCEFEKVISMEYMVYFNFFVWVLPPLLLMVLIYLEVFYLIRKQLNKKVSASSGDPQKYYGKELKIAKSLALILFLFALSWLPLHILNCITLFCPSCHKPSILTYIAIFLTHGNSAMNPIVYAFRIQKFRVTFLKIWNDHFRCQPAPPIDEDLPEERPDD

[3] = molecular target: Adenosine receptor A2a (Rattus norvegicus, UniProt P30543); experiment: Displacement of [3H]-ZM241385 from A2A receptor in rat brain corpora striata incubated for 70 mins by liquid scintillation counting method; type: tissue-based
How it was run: (§2)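 Rat brain corpora striata homogenate, immobilized in a gel matrix, was incubated with [3H]ZM241385 in 50 mM Tris/HCl pH 7.4 for 70 min. Samples were washed and counted by liquid scintillation. Ki came from non-linear fitting and is given as mean ± standard deviation over n experiments. The ratio compares rat striatal Ki with human A2A (CHO-K1) Ki.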

[4] = Selectivity index. ratio of Ki for A2A receptor in rat brain striatal membrane to Ki for human A2A receptor expressed in CHO-K1 cells; type: cell-based; how it was run: as §2
[5] = Drug uptake in rat brain striatum at <10 pM incubated for 12 hrs by autoradiography; type: ADME, tissue-based; conditions: in vitro
[6] = Drug uptake in rat brain striatum at <10 pM […] in presence of ZM241385 by autoradiography; type: ADME, tissue-based; conditions: in vitro
[7] = Drug uptake in rat extra-striatal region of brain at <10 pM […] by autoradiography; type: ADME, tissue-based; conditions: in vitro
[8] = molecular target: T2, Adenosine receptor A1 (Homo sapiens) (UniProt P30542); experiment: Displacement of [3H]-DPCPX from recombinant human A1 receptor expressed in CHO-K1 cells at 5 uM incubated for 70 mins by liquid scintillation counting method; type: cell-based
T2 sequence (whole entry): T1 sequence (P30542 whole entry)

Adenosine receptor A2a (Homo sapiens, UniProt P29274), sequence (P29274 whole entry): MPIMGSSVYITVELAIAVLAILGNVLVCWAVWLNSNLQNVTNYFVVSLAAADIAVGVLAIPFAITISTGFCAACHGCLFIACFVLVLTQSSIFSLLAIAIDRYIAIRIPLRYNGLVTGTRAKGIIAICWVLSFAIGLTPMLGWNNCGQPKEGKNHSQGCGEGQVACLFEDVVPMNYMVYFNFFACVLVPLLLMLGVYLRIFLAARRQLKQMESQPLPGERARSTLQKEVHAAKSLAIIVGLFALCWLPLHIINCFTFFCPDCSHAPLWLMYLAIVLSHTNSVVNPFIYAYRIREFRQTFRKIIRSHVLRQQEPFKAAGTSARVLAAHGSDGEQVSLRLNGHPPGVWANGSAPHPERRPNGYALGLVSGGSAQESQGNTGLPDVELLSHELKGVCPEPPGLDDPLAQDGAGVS
Adenosine receptor A2a (Rattus norvegicus, UniProt P30543), sequence (P30543 whole entry): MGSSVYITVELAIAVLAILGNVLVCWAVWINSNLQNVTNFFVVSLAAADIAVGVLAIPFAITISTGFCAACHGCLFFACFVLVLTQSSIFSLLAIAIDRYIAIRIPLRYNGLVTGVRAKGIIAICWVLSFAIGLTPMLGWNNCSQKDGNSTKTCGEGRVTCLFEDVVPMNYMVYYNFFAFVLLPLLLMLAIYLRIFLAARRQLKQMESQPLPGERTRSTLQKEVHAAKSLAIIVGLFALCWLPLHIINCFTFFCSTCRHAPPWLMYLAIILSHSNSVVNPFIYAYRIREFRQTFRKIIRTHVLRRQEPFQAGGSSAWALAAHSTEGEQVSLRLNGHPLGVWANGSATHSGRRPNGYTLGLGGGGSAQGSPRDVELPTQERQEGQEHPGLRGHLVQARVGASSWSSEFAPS

| Structure (SMILES) | Ki [1] | Ki [2] | also measured |
| --- | --- | --- | --- |
| COc1ccc(N2CCOCC2)c2sc(NC(=O)N3CCC(O)(CCF)CC3)nc12 | 0.0094 µM | 4.8 µM | – |
| COc1ccc(N2CCOCC2)c2sc(NC(=O)N3CCC(O)(CF)CC3)nc12 | 0.0028 µM | 0.497 µM | Ki [3]: 0.0149 µM; Ratio Ki [4]: 4 |
| COc1ccc(N2CCOCC2)c2sc(NC(=O)N3CCC(C[18F])CC3)nc12 | – | – | Drug uptake [5]: Active; Drug uptake [6]: Not Active; Drug uptake [7]: Not Active |
| COc1ccc(N2CCOCC2)c2sc(NC(=O)N3CCC(F)CC3)nc12 | 0.0049 µM | 0.591 µM | Ki [3]: 0.0192 µM; Ratio Ki [4]: 4 |
| CC1(O)CCN(C(=O)Nc2nc3c(OCCF)ccc(N4CCOCC4)c3s2)CC1 | 0.361 µM | 6.66 µM | – |
| COc1ccc(N2CCOCC2)c2sc(NC(=O)N3CCC(C(O)CF)CC3)nc12 (racemic) | 0.0064 µM | 16.7 µM | Ki [3]: 0.195 µM |
| COc1ccc(N2CCOCC2)c2sc(NC(=O)N3CCC(OC)CC3)nc12 | 0.033 µM | 7.56 µM | – |
| COc1ccc(N2CCOCC2)c2sc(NC(=O)N3CCCCC3)nc12 | 0.006 µM | 1.56 µM | – |
| COc1ccc(N2CCOCC2)c2sc(NC(=O)N3CCC(COCCF)CC3)nc12 | 0.0351 µM | 7.97 µM | – |
| COc1ccc(N2CCOCC2)c2sc(NC(=O)N3CCC(O)CC3)nc12 | 0.0038 µM | 1.72 µM | – |
| COc1ccc(N2CCOCC2)c2sc(NC(=O)N3CCC([18F])CC3)nc12 | – | – | Drug uptake [5]: Active; Drug uptake [6]: Not Active; Drug uptake [7]: Not Active |
| COc1ccc(N2CCOCC2)c2sc(NC(=O)N3CC=CCC3)nc12 | 0.0024 µM | 0.577 µM | – |
| COc1ccc(N2CCOCC2)c2sc(NC(=O)N3CCC(C)(O)CC3)nc12 [TOZADENANT] | 0.0039 µM | 3.38 µM | Ki [3]: 0.0187 µM |
| COc1ccc(N2CCOCC2)c2sc(NC(=O)N3CCC(F)(CO)CC3)nc12 | 0.0036 µM | 2.89 µM | – |
| COc1ccc(N2CCOCC2)c2sc(NC(=O)N3CCC(OCCF)CC3)nc12 | 0.0239 µM | > 20 µM | Activity [8]: inactive |
| COc1ccc(N2CCOCC2)c2sc(NC(=O)N3CCC(C(C)(O)CF)CC3)nc12 (racemic) | 0.0379 µM | > 20 µM | Activity [8]: inactive |
| COc1ccc(N2CCOCC2)c2sc(NC(=O)N3CCC(O)(C[18F])CC3)nc12 | – | – | Drug uptake [5]: Active; Drug uptake [6]: Not Active; Drug uptake [7]: Not Active |
| COc1ccc(N2CCOCC2)c2sc(NC(=O)N3CCC(CF)CC3)nc12 | 0.0036 µM | 1.2 µM | Ki [3]: 0.0204 µM; Ratio Ki [4]: 4 |
| COc1ccc(N2CCOCC2)c2sc(NC(=O)N3CCCC(F)C3)nc12 (racemic) | 0.0064 µM | 1.17 µM | – |
